From ChEMBL document CHEMBL4680111, “Target Validation and Identification of Novel Boronate Inhibitors of the Plasmodium falciparum Proteasome” (J Med Chem, 2018)
Active and inactive are the calls of the source. No cut-off for these calls is given here.

Assays:
Plasmodium falciparum [1] = experiment: Binding affinity to Plasmodium falciparum 20S proteasome beta 2 subunit assessed as half-life using fluorogenic peptide Ac-WLR-AMC as substrate in presence of PA28alpha by fluorescence based microplate reader assay
Plasmodium falciparum [2] = experiment: Inhibition of proteasome in Plasmodium falciparum trophozoite stage transfected with GFP-DD assessed as reduction in GFP-DD fusion protein degradation at 0.2 to 0.5 uM incubated for 3 hrs in absence of Shield-1 by Western blot analysis; conditions: dose 0.2-0.5 µM
Outline: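 GFP-DD reporter parasites were held in Shield-1 for 24 h, then washed out. Trophozoites at 5% hematocrit and 5% parasitemia were exposed to compound for 3 h at 37°C. Saponin-isolated parasites were lysed and blotted with anti-GFP (1:1000), with anti-PfBiP as loading control. Representative of four independent experiments.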

SMILES | T1/2 (Plasmodium falciparum [1]) [h] | inhibition (Plasmodium falciparum [2])
CC(C)C[C@H](NC(=O)[C@H](Cc1ccccc1)NC(=O)Cc1ccc(O)cc1)B(O)O | 1.08 | –
CC(=O)N1CCC[C@@H]1C(=O)N[C@@H](C)C(=O)N[C@@H](Cc1ccccc1)B(O)O | – | Active
